# Values without a mark were called inactive. Results filed as inconclusive are left out. Active and inactive are the calls of the source.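 Rule for the calls, unless noted: active = viability increase at or above a cutoff of the median across tested compounds plus 3 SD (cut at about 8.5% in these data, passing the limit was not always enough); inconclusive = some gains above the cutoff, reason not given; inactive = the rest.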
# What was measured:
# [1] = OD615 S. cerevisiae growth inhibition, permissive medium, pilot counter-assay, permissive growth control for S. cerevisiae lifespan shortening project (AID 705;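 active = growth inhibition above 25% in both replicates, a cutoff set 3 SD above the mean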); conditions: OD615, 24 h, at 10 µM, hits give high values
# Outline: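 System: engineered DeaD yeast; Medium: permissive raffinose/galactose medium; Compound dosing: 10 µM single dose, 0.25% DMSO; Incubation: 4 h cell pre-growth, 24 h exposure at 30 °C; Technique: OD at 615 nm; Evaluation: growth inhibition from lowered OD615 after 24 h.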
# [2] = Restrictive medium S. cerevisiae growth inhibition, OD615, pilot screen of yeast lifespan reduction project, restrictive growth control (AID 706;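 active = growth inhibition above a set limit, 3 SD over mean compound inhibition, in both replicates, cut at about 43% in these data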;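 note: modified DeaD lifespan yeast strain shifted to restrictive glucose medium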); conditions: OD615, 48 h, at 10 µM, hits give high values
# Outline: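 Material: modified S. cerevisiae; buffer or medium: CSMM-D glucose medium; doses: one concentration, 10 µM final, 0.25% DMSO; incubation: 48 h compound exposure at 30 °C; detection: optical density at 615 nm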
# [3] = viability gain of MRP-1-high H69AR cells under doxorubicin, pilot screen, MRP-1 activator project, CellTiter-Glo, duplicate (AID 807); conditions: H69AR viability with doxorubicin, CellTiter-Glo luminescence; at 10 µM; hits give high values;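 note: compound pretreatment 18-22 h then 72 h combined with doxorubicin; 0% = doxorubicin alone and 100% = vehicle without doxorubicin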
# [4] = growth suppression of beta-catenin knockout HCT116, pilot screen, human colon tumor cells (AID 823;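 active = cell viability at or below a set limit in both duplicate runs, the limit being the all-compound median minus 4 SD, cut at about 23% in these data, passing the limit was not always enough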;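 note: 0% = wells killed by 20 µM Hyamine and 100% = untreated DMSO cell wells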); conditions: CellTiter-Glo, 60 h, at 10 µM, hits give low values
# [5] = growth suppression of PTEN-deleted HCT116, pilot screen, cell-based, HCT116 clonal line, CellTiter-Glo (AID 824;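 active = viability at or below 27.92% in each of two runs, the all-compound median minus 4 SD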;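 note: 0% = 20 µM Hyamine control and 100% = vehicle cell control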); conditions: 60 h, at 10 µM, hits give low values
# [6] = inhibitors of the yeast RAM network, pilot screen, dse1pr::URA3 reporter, 5-FOA selection (AID 869;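 active = inhibition over a set limit, the all-compound mean plus 3 SD, in both replicate runs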;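 note: 0% = DMSO wells with no growth and 100% = 10 µM 1-NA-PP1 with full growth; RAM network block rescues cells from 5-FOA so hits raise OD615 growth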); conditions: S. cerevisiae dse1pr::URA3 5-FOA growth, OD615, 2 d; at 10 µM; hits give high values; strain carries analog-sensitive mutant Cbk1 kinase
# [7] = RAM signaling pathway blockade in yeast – S. cerevisiae, Pdr1DBD-CYC8 efflux-inhibited sensitized strain, primary screen (AID 1298;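 active = RAM network inhibition above 8.4% in each of two replicates, 3 SD over the compound average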;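 note: 0% = DMSO untreated cells without growth and 100% = 10 µM 1-NA-PP1 full growth; higher means more yeast growth rescued from 5-FOA killing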); conditions: S. cerevisiae cbk1-as DSE1-URA3 strain, 5-FOA growth OD615, 2 d; at 50 µM; hits give high values
SMILES,growth inhibition [1],growth inhibition [2],viability increase [3],viability [4],viability [5],inhibition [6],RAM network inhibition [7]
Cc1cccc(C(=O)N2CCN(Cc3ccc4c(c3)OCO4)CC2)c1,-10.7%,-4.2%,-1.3%,111%,95.7%,-0.065%,4.6%
CCCCS(=O)CC(COc1ccc(Cl)cc1)OC(=O)c1ccccc1 (stereo unspecified),-11.8%,-9.18%,3.23%,76.1%,86.2%,0.42%,5.86%
COCc1cc(CN2CCCC2)c(O)c2ncccc12,-11.1%,-11.6%,0.15%,8.07% (active),11.3% (active),-0.255%,5.55%
CCC(C)NC(=O)C1CCN(C(=O)c2ccccc2)CC1 (stereo unspecified),-3.49%,-5.37%,0.74%,102%,98.2%,1.18%,1.87%
O=C(CCC1CCCC1)c1c(O)c2ccccc2oc1=O,0.51%,13.6%,-2.11%,69.4%,67.7%,0.63%,-1.56%
CC(C)N(Cc1nc(-c2ccc(Cl)cc2)no1)C(=O)CCC1CCCC1,-13.1%,-14.6%,-0.03%,70.3%,74.4%,0.865%,8.34%
CCCSC1=N/C(=C\c2ccsc2)C(=O)S1,-10.5%,-3.12%,-0.76%,95.1%,99.2%,0.72%,9.91%
Cc1nc2c3ccccc3n(CC(=O)c3ccc(F)cc3)c(=O)n2n1,-13.8%,-4.75%,-2.79%,96.8%,94.7%,3.38%,3.78%
CCOC(=O)C1CCCN(C(=O)c2ccc(CS(=O)(=O)c3ccc(C)cc3)o2)C1 (stereo unspecified),-0.315%,-6.29%,-2.78%,110%,101%,1.16%,3.23%
COC(=O)C1CCCN1C(C(=O)NC1CCCCC1)c1ccc(Cl)cc1 (stereo unspecified),-15.1%,-2.47%,1.72%,82.7%,74.9%,0.02%,2.27%
CC(C)c1ccc2c(c1)C(=O)NC(C)(C)C2,-8.81%,-11.3%,-2.07%,116%,97.8%,1.88%,4.27%
CC(=O)Nc1ccc(NC(=O)C2CC(=O)N(c3cccc(C)c3C)C2)cc1 (stereo unspecified),-21.2%,-8.03%,-1.32%,93.8%,91.2%,0.435%,2.95%
CCOC(=O)c1c(C)c(-c2ccccc2)n(CC(=O)N2CCCC2)c1C,-8.25%,-12.4%,-3.38%,87.6%,92.3%,1.31%,2.73%
O=C(Nc1ccc2c(c1)OCO2)c1cc(C2CC2)on1,-12.5%,-18%,-3.41%,84.9%,88.8%,1%,3.09%
COc1ccccc1N1CCN(C(=O)c2cc3c(=O)n(C)c4ccccc4c3n2C)CC1,-7.35%,3.62%,2.2%,67.3%,72%,0.125%,-0.26%
COc1ccccc1N(CC(=O)N1CCCCCC1)S(C)(=O)=O,-11.6%,-10.7%,-1.57%,89.1%,92.5%,0.495%,2.63%
CC(=O)c1c(N(C)C)ccnc1C(F)(F)F,-3.09%,8.03%,-2.95%,107%,95.4%,1.92%,0.62%
CSC1=NCCN1C(=O)COc1ccc2ccccc2c1,-2.13%,-6.38%,0.69%,98.9%,101%,2.77%,-0.94%

# Source: PubChem BioAssay
